Source: publication PMC4109633 (Drug Design, Development and Therapy, 2014)
Marks after values point to notes of the source that are not given here.

How the values were obtained:
Type in all cases: cell-based
[1] = system: Salmonella typhimurium TA1535; experiment: Cytotoxicity in liquid medium; conditions: mean ± SEM
Summary of the method: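 TA1535 was grown in broth microdilution with test compound at 25, 50 or 100 µM. Viability was expressed as % of untreated control (mean ± SEM), triplicate.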

[2] = system: Salmonella typhimurium TA1535; experiment: Ames Salmonella/microsomal mutagenicity assay; conditions: presence of S9 mix, spontaneous 67.0±6.1
[3] = system: Salmonella typhimurium TA1535; experiment: Antimutagenicity assay against sodium azide; conditions: for NaN3 mutagenicity (revertant colonies/plate; mean ± SEM): NaN3 2 μg/plate, spontaneous 29.3±5.3
Summary of the method: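 TA1535 was exposed to test compound at 10 or 20 µM with NaN₃ (2 µg/plate) in two schemes. In pre-exposure, compound and bacteria were shaken 30 min at 37°C before mutagen was added. In co-exposure, bacteria, mutagen and compound were incubated together 30 min at 37°C. Cells were then plated on minimal glucose agar, and revertants counted at 48 h, in triplicate. Mutant frequency = mutant colonies/viable colonies.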

[4] = system: Salmonella typhimurium TA1535; experiment: Antimutagenicity assay against benzo[a]pyrene with S9 mix; conditions: for B[a]P mutagenicity (revertant colonies/plate; mean ± SEM): B[a]P 20 μM + S9 mix, spontaneous 105.0±13.1; for Mutant frequency (benzo[a]pyrene): mutant colonies/viable colonies
[5] = co-exposure, 20 μM, mutant colonies/viable colonies
[6] = pre-exposure, 10 μM, mutant colonies/viable colonies
[7] = pre-exposure, 20 μM, mutant colonies/viable colonies

| SMILES | Viability at fluoroarylbichalcophene concentrations (% of control) ([1]; 25 μM) | Viability at fluoroarylbichalcophene concentrations (% of control) ([1]; 50 μM) | Viability at fluoroarylbichalcophene concentrations (% of control) ([1]; 100 μM) | Fluoroarylbichalcophene mutagenicity (revertant colonies/plate; mean ± SEM) ([2]; 10 μM) [revertant colonies/plate] | Fluoroarylbichalcophene mutagenicity (revertant colonies/plate; mean ± SEM) ([2]; 20 μM) [revertant colonies/plate] | NaN3 mutagenicity (revertant colonies/plate; mean ± SEM) ([3]; co-exposure, 10 μM) [revertant colonies/plate] | NaN3 mutagenicity (revertant colonies/plate; mean ± SEM) ([3]; co-exposure, 20 μM) [revertant colonies/plate] | Mutant frequency (sodium azide) [3, 5] | NaN3 mutagenicity (revertant colonies/plate; mean ± SEM) ([3]; pre-exposure, 10 μM) [revertant colonies/plate] | Mutant frequency (sodium azide) [3, 6] | NaN3 mutagenicity (revertant colonies/plate; mean ± SEM) ([3]; pre-exposure, 20 μM) [revertant colonies/plate] | Mutant frequency (sodium azide) [3, 7] | B[a]P mutagenicity (revertant colonies/plate; mean ± SEM) ([4]; co-exposure, 10 μM) [revertant colonies/plate] | Mutant frequency (benzo[a]pyrene) ([4]; co-exposure, 10 μM) | B[a]P mutagenicity (revertant colonies/plate; mean ± SEM) ([4]; co-exposure, 20 μM) [revertant colonies/plate] | Mutant frequency (benzo[a]pyrene) ([4]; co-exposure, 20 μM) | B[a]P mutagenicity (revertant colonies/plate; mean ± SEM) ([4]; pre-exposure, 10 μM) [revertant colonies/plate] | Mutant frequency (benzo[a]pyrene) ([4]; pre-exposure, 10 μM) | B[a]P mutagenicity (revertant colonies/plate; mean ± SEM) ([4]; pre-exposure, 20 μM) [revertant colonies/plate] | Mutant frequency (benzo[a]pyrene) ([4]; pre-exposure, 20 μM) | further results |
| --- | --- | --- | --- | --- | --- | --- | --- | --- | --- | --- | --- | --- | --- | --- | --- | --- | --- | --- | --- | --- | --- |
| N#Cc1ccc(-c2ccc(-c3ccco3)o2)c(F)c1 [Compound 4a, 4-(2,2′-Bifuran-5-yl)-3-fluorobenzonitrile] | 100.0±8.5 % of control | 66.3±5.6 ^a % of control | 45.7±3.5 ^a % of control | 63.3±5.5 | 69.7±7.0 | 75.0±2.3 | 34.3±4.9 | 0.69 | 47.7±6.5 | 0.99 | 26.0±5.5 | 0.52 | 270.0±19.0 | 4.08 | 268.0±16.6 | 4.14 | 267.0±11.0 | 4.04 | 267.7±13.0 | 4.14 |  |
| N#Cc1ccc(-c2ccc(-c3ccco3)o2)cc1F [Compound 4b, 4-(2,2′-Bifuran-5-yl)-2-fluorobenzonitrile] | 88.3±7.4 % of control | 64.7±6.6 ^a % of control | 29.0±3.1 ^a % of control | 64.3±4.0 | 71.3±4.0 | 35.3±2.8 | 32.7±5.5 | 0.64 | 69.7±8.0 | 1.28 | 48.3±5.0 | 0.95 | 193.0±15.7 | 3.00 | 154.7±16.5 | 2.41 | 239.3±10.5 | 3.72 | 238.0±7.6 | 3.70 | Mutant frequency (sodium azide) ([3]; co-exposure, 10 μM, mutant colonies/viable colonies): 0.65 |
| [N-]=[N+]=[N-].[Na+] [NaN3, sodium azide, reference compound] |  |  |  |  |  |  |  |  |  |  |  |  |  |  |  |  |  |  |  |  | Mutant frequency, NaN3 alone ([3]; NaN3 without fluoroarylbichalcophene, mutant colonies/viable colonies): 2.65 (100) |
